Data from PubChem BioAssay AID1793 (Vanderbilt High Throughput Screening Facility, 2009).

Key:
Experiment in all cases: radioligand displacement at GPCRs, ion channels – biochemical, MDS panel, antagonist ancillary profile, selectivity assay for Cl- transport modulator project, profiling panel (AID 1793)
[1] = target: Alpha-2A adrenergic receptor (Homo sapiens) (UniProt P08913); conditions: MDS Pharma radioligand binding panel, % inhibition; measured here: Adrenergic a2A human; at 10 µM; stronger effect = higher value
Alpha-2A adrenergic receptor (Homo sapiens), sequence (P08913 whole entry, looked up): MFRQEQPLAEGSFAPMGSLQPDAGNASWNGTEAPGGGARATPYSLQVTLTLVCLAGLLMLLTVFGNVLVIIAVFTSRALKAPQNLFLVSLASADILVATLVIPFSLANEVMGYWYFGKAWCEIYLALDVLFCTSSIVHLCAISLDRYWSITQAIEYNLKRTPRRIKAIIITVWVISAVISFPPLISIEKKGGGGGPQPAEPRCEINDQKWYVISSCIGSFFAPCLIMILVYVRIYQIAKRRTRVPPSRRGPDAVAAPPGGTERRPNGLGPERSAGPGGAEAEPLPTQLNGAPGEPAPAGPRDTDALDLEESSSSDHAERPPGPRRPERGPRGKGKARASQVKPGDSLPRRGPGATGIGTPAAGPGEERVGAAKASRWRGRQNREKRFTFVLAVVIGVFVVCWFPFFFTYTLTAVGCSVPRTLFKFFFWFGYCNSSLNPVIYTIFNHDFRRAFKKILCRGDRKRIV
Summary of the method: (§1)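 Evaluation: off-target activity per panel target. Material: GPCR, ion channel, transporter off-target panel. Doses: lead compound at one single concentration, 10 µM.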

[2] = target: B2 bradykinin receptor (Homo sapiens) (UniProt P30411); conditions: MDS Pharma radioligand binding panel, % inhibition; measured here: Bradykinin B2 human; at 10 µM; stronger effect = higher value
B2 bradykinin receptor (Homo sapiens), sequence (P30411 whole entry, looked up): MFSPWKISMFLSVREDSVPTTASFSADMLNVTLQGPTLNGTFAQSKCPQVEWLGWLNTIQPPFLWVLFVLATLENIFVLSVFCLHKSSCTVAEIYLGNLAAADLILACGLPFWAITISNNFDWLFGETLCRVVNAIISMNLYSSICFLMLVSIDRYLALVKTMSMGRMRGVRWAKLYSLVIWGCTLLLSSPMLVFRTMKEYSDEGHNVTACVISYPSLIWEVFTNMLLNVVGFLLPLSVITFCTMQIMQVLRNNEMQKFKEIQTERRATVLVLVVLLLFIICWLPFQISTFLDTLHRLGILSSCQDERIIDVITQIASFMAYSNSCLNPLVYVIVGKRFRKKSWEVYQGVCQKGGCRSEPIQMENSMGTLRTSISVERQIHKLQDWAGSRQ
Summary of the method: as §1

[3] = target: Alpha-1B adrenergic receptor (Rattus norvegicus) (UniProt P15823); conditions: MDS Pharma radioligand binding panel, % inhibition; measured here: Adrenergic a1B rat; at 10 µM; stronger effect = higher value
Alpha-1B adrenergic receptor (Rattus norvegicus), sequence (P15823 whole entry, looked up): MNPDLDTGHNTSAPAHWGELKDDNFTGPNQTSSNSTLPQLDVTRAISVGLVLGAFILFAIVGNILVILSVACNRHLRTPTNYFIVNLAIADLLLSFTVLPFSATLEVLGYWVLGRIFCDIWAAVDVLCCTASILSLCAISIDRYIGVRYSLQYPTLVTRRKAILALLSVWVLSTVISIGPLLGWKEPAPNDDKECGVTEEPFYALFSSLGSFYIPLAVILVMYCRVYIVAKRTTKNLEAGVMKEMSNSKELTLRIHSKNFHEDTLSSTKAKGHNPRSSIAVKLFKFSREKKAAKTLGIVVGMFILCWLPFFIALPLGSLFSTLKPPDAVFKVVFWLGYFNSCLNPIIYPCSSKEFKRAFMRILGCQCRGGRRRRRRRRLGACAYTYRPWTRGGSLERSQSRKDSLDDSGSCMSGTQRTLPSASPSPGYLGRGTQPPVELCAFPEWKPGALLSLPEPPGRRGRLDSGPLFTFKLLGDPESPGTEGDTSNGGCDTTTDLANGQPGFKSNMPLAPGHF
Summary of the method: as §1

[4] = target: Beta-1 adrenergic receptor (Homo sapiens) (UniProt P08588); conditions: MDS Pharma radioligand binding panel, % inhibition; measured here: Adrenergic b1 human; at 10 µM; stronger effect = higher value
Beta-1 adrenergic receptor (Homo sapiens), sequence (P08588 whole entry, looked up): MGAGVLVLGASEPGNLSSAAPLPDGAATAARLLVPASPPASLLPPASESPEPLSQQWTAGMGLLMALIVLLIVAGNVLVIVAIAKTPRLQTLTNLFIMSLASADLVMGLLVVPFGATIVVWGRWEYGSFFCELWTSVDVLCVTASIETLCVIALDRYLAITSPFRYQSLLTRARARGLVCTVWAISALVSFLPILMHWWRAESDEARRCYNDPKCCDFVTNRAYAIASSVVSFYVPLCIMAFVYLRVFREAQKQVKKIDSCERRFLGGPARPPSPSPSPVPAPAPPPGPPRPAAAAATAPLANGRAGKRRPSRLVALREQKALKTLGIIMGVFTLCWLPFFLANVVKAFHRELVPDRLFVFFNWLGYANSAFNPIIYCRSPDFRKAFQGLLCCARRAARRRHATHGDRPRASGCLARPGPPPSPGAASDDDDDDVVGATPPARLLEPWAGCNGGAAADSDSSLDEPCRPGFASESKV
Summary of the method: as §1

[5] = target: Adenosine receptor A2a (Homo sapiens) (UniProt P29274); conditions: MDS Pharma radioligand binding panel, % inhibition; measured here: Adenosine A2 human; at 10 µM; stronger effect = higher value
Summary of the method: as §1

[6] = target: Alpha-1A adrenergic receptor (Rattus norvegicus) (UniProt P43140); conditions: MDS Pharma radioligand binding panel, % inhibition; measured here: Adrenergic a1A rat; at 10 µM; stronger effect = higher value
Alpha-1A adrenergic receptor (Rattus norvegicus), sequence (P43140 whole entry, looked up): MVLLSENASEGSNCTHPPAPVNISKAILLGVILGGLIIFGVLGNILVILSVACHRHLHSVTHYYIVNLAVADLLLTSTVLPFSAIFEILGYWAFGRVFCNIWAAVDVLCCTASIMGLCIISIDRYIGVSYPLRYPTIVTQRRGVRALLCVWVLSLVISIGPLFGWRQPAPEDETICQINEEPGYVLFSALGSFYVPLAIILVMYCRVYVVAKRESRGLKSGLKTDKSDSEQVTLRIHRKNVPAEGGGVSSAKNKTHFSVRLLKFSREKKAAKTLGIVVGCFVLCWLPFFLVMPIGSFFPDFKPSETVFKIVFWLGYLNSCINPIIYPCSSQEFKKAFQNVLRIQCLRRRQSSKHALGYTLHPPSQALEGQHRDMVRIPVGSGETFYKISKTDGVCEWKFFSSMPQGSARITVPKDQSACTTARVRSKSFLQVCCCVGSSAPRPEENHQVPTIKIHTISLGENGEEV
Summary of the method: as §1

[7] = target: Voltage-dependent L-type calcium channel subunit alpha-1C (Rattus norvegicus) (UniProt P22002); conditions: MDS Pharma radioligand binding panel, % inhibition; measured here: L-type Ca channel BTZ rat; at 10 µM; stronger effect = higher value
Summary of the method: as §1

[8] = target: Alpha-1D adrenergic receptor (Homo sapiens) (UniProt P25100); conditions: MDS Pharma radioligand binding panel, % inhibition; measured here: Adrenergic a1D human; at 10 µM; stronger effect = higher value
Summary of the method: as §1

[9] = target: Beta-2 adrenergic receptor (Homo sapiens) (UniProt P07550); conditions: MDS Pharma radioligand binding panel, % inhibition; measured here: Adrenergic b2 human; at 10 µM; stronger effect = higher value
Beta-2 adrenergic receptor (Homo sapiens), sequence (P07550 whole entry, looked up): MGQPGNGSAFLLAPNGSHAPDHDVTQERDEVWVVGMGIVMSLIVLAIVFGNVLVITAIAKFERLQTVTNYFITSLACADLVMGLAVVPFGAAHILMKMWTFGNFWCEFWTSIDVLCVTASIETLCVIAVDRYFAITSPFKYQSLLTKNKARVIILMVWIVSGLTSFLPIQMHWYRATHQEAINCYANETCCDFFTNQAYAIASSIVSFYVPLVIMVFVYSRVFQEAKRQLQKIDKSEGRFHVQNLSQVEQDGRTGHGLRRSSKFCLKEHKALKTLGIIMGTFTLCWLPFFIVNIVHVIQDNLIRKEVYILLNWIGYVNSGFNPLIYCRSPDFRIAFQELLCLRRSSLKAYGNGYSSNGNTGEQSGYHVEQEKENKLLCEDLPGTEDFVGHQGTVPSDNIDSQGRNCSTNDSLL
Summary of the method: as §1

[10] = target: Adenosine receptor A1 (Homo sapiens) (UniProt P30542); conditions: MDS Pharma radioligand binding panel, % inhibition; at 10 µM; stronger effect = higher value
Adenosine receptor A1 (Homo sapiens), sequence (P30542 whole entry, looked up): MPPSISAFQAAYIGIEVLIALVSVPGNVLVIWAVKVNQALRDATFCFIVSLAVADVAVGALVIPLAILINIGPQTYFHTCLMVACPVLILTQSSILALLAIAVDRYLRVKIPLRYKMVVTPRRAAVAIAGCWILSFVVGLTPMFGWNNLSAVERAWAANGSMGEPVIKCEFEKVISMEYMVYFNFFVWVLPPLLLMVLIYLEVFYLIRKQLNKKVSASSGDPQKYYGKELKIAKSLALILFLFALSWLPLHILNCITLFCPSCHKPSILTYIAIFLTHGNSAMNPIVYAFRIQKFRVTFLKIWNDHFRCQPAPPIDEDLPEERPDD
Summary of the method: as §1

[11] = target: Adenosine receptor A3 (Homo sapiens) (UniProt P0DMS8); conditions: MDS Pharma radioligand binding panel, % inhibition; measured here: Adenosine A3 human; at 10 µM; stronger effect = higher value
Adenosine receptor A3 (Homo sapiens), sequence (P0DMS8 whole entry, looked up): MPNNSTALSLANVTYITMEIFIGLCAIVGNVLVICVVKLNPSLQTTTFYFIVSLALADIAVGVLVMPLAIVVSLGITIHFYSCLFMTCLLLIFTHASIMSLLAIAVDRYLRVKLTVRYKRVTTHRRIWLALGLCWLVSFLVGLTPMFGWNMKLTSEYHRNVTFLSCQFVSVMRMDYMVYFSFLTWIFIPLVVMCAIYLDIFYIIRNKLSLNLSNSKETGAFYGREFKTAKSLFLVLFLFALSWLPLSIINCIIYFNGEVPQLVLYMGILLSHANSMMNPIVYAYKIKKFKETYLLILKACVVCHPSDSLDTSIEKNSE
Summary of the method: as §1

[12] = target: B1 bradykinin receptor (Homo sapiens) (UniProt P46663); conditions: MDS Pharma radioligand binding panel, % inhibition; measured here: Bradykinin B1 human; at 10 µM; stronger effect = higher value
B1 bradykinin receptor (Homo sapiens), sequence (P46663 whole entry, looked up): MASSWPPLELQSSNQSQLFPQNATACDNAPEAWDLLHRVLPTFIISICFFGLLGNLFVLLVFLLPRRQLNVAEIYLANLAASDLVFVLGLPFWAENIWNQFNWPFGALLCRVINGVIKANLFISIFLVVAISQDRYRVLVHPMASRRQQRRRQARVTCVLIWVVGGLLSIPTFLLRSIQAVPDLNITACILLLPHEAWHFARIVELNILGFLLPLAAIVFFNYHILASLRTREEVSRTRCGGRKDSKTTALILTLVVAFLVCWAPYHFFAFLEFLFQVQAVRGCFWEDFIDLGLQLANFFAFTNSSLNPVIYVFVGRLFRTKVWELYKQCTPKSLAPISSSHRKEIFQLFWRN
Summary of the method: as §1

[13] = target: Androgen receptor (Rattus norvegicus) (UniProt P15207); conditions: MDS Pharma radioligand binding panel, % inhibition; measured here: Androgen receptor rat; at 10 µM; stronger effect = higher value
Androgen receptor (Rattus norvegicus), sequence (P15207 whole entry, looked up): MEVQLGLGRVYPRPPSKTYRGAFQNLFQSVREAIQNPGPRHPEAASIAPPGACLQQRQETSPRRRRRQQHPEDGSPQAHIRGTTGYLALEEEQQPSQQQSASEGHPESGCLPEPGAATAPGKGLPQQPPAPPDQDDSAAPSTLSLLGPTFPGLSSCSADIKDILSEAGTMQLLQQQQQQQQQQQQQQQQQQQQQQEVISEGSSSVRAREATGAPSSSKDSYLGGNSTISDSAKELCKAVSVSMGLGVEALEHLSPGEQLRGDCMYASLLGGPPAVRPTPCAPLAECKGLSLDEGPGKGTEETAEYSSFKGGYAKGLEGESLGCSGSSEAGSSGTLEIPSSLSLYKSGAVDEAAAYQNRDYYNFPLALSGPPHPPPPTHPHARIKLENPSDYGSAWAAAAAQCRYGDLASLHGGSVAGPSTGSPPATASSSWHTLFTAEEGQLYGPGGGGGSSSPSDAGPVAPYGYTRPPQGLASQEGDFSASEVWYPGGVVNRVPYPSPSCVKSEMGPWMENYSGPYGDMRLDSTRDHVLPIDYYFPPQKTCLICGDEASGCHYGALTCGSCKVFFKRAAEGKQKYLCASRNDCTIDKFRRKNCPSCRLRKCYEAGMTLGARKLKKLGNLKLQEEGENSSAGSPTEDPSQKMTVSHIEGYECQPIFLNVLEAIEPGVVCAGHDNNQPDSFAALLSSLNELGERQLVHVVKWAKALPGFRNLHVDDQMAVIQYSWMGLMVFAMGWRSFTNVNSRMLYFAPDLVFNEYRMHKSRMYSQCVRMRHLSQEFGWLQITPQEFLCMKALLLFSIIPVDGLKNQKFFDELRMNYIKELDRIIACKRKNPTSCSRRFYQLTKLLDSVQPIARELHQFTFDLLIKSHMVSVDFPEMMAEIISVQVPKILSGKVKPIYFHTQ
Summary of the method: as §1

Molecule Cc1csc(N(C)C(=O)CSc2ccc(-c3ccccc3)nn2)n1 has an inhibition [1] of -7%, an inhibition [2] of 2% and an inhibition [3] of 3%. It also gave an inhibition [4] of 10%, an inhibition [5] of 38% and an inhibition [6] of 33%. The inhibition [7] was 10%, the inhibition [8] was 16% and the inhibition [9] was 9%. The inhibition [10] was 31%, the inhibition [11] was 38% and the inhibition [12] was 6%. For the same molecule, the inhibition [13] was 4%.
